Measured values published in ChEMBL document CHEMBL3739416, “Discovery of a marine-derived bis-indole alkaloid fascaplysin, as a new class of potent P-glycoprotein inducer and establishment of its structure-activity relationship” (Eur J Med Chem, 2016).
Active and inactive are the calls of the source. The rule behind the calls is not given here.

Columns and labels:
LS180 [1] = assay: Induction of P-glycoprotein in human LS180 cells assessed as accumulation of intracellular rhodamine-123 at 5 uM after 48 hrs by fluorescence assay; assay type: cell-based
Outline: (§1)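 LS-180 colorectal cells, seeded at 2 × 10⁴ per well, were grown 24 h and then exposed to compound for 48 h, with 0.1% final DMSO. Rifampicin at 10 µM served as the reference inducer. Cells were held in HANKS buffer for 40 min, then loaded with Rh123 for 90 min and washed four times in cold PBS. Lysis was 1 h in 0.1% Triton X-100/0.2 N NaOH. Read-out was intracellular Rh123 per total protein, expressed as % of untreated control. Values are the mean ± SD of three experiments.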

LS180 [2] = assay: Induction of P-glycoprotein in human LS180 cells assessed as accumulation of intracellular rhodamine-123 at 1 uM after 48 hrs by fluorescence assay relative to control; assay type: cell-based; outline: as §1
[3] = Cytotoxicity against human LS180 cells assessed as cell viability at 10 uM after 48 hrs by MTT assay relative to control; assay type: cell-based; settings: read-out: Activity
Outline: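 LS-180 cells were seeded at 1 × 10⁴ per well, allowed 24 h, then treated with compound. MTT dye was added 4 h before the end. Formazan was dissolved in DMSO and absorbance read at 570 nm. Viability was expressed relative to the untreated control, taken as 100%.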

LS180 [4] = assay: Induction of P-glycoprotein in human LS180 cells assessed as accumulation of intracellular rhodamine-123 at 250 nM after 48 hrs by fluorescence assay relative to control; assay type: cell-based; outline: as §1
[5] = Thermodynamic aqueous solubility of the compound in stimulated intestinal fluid; assay type: ADME; settings: simulated intestinal fluid; read-out: Therm_solubility
[6] = Thermodynamic aqueous solubility of the compound in water; assay type: physicochemical; settings: read-out: Therm_solubility
LS180 [7] = assay: Induction of P-glycoprotein in human LS180 cells assessed as accumulation of intracellular rhodamine-123 at 500 nM after 48 hrs by fluorescence assay relative to control; assay type: cell-based; outline: as §1
[8] = Thermodynamic aqueous solubility of the compound in phosphate buffer saline; assay type: physicochemical; settings: read-out: Therm_solubility
LS180 [9] = assay: Induction of P-glycoprotein expression in human LS180 cells at 1 uM by Western blot analysis relative to control; assay type: cell-based
[10] = Thermodynamic aqueous solubility of the compound in stimulated gastric fluid; assay type: ADME; settings: simulated gastric fluid; read-out: Therm_solubility
LS180 [11] = assay: Induction of P-glycoprotein in human LS180 cells assessed as accumulation of intracellular rhodamine-123 at 125 nM after 48 hrs by fluorescence assay relative to control; assay type: cell-based; outline: as §1
LS180 [12] = assay: Induction of P-glycoprotein in human LS180 cells assessed as accumulation of intracellular rhodamine-123 at 62.5 nM after 48 hrs by fluorescence assay relative to control; assay type: cell-based; outline: as §1
LS180 [13] = assay: Induction of P-glycoprotein in human LS180 cells assessed as accumulation of intracellular rhodamine-123 at 10 uM after 48 hrs by fluorescence assay relative to control; assay type: cell-based; outline: as §1
[14] = Cytotoxicity against HGF cells assessed as cell viability after 48 hrs by MTT assay; assay type: cell-based; settings: Homo sapiens
Outline: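 Normal human gingival fibroblasts grown in MEM with 1% non-essential amino acids, 10% FCS, penicillin G and streptomycin at 37 °C, 5% CO2. Seeded at 1 × 10⁴ cells/well for 24 h, then compound-treated. MTT added 4 h before the end, formazan dissolved in DMSO, absorbance read at 570 nm. Viability expressed relative to untreated control set as 100%.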

SMILES | Activity (LS180 [1]) | Activity (LS180 [2]) | viability at 48 h, 10 µM [3] | other results
CN1CCN(C(=O)N2CCc3c([nH]c4ccccc34)C2)CC1 | inactive |  |  | 
O=C(c1ccccc1Cl)c1nccc2c1[nH]c1ccccc12 |  | 105% | 89.4% | 
O=C(c1cc(Cl)ccc1Cl)c1nccc2c1[nH]c1ccccc12 |  | 103% | 69.6% | 
O=C1c2cc(F)c(F)cc2-[n+]2ccc3c([nH]c4ccccc43)c21.[Cl-] |  | 49.6% | 63.5% | Activity (LS180 [4]): 35.3%; solubility thermodynamic [5]: < 5 µg/mL; solubility thermodynamic [6]: > 1500 µg/mL; Activity (LS180 [7]): 30.6%; solubility thermodynamic [8]: 80 µg/mL; fold change (FC) (LS180 [9]): 4; solubility thermodynamic [10]: 80 µg/mL; Activity (LS180 [11]): 33.8%; Activity (LS180 [12]): 35.5%
O=C(c1ccc(-c2ccccc2)cc1)N1CCc2c([nH]c3ccccc23)C1 | inactive |  |  | 
Cc1noc(C)c1CN1CCc2c([nH]c3ccccc23)C1 | inactive |  |  | 
O=C(c1cc2ccccc2o1)N1CCc2c([nH]c3ccccc23)C1 | inactive |  |  | 
O=C(c1ccc(-c2cccc([N+](=O)[O-])c2)o1)N1CCc2c([nH]c3ccccc23)C1 | inactive |  |  | 
CO[C@H]1/C=C/O[C@@]2(C)Oc3c(C)c(O)c4c(O)c(c(/C=N/N5CCN(C)CC5)c(O)c4c3C2=O)NC(=O)/C(C)=C\C=C\[C@H](C)[C@H](O)[C@@H](C)[C@@H](O)[C@@H](C)[C@H](OC(C)=O)[C@@H]1C |  |  |  | Activity (LS180 [13]): 67.1%
c1ccc2nc(CN3CCc4c([nH]c5ccccc45)C3)ccc2c1 | inactive |  |  | 
Cc1ncsc1C(=O)N1CCc2c([nH]c3ccccc23)C1 | inactive |  |  | 
O=C(c1ccc(Cl)cc1Cl)c1nccc2c1[nH]c1ccccc12 |  | 97.3% | 98.8% | 
O=C(c1cc(F)c(Cl)cc1Cl)c1nccc2c1[nH]c1ccccc12 |  | 106% | 92.4% | 
C[n+]1ccc2c([nH]c3ccccc32)c1C(=O)c1ccccc1 |  | 75.2% | 77.5% | 
O=C(c1ccc(Br)o1)N1CCc2c([nH]c3ccccc23)C1 | inactive |  |  | 
c1ccc2c(CN3CCc4c([nH]c5ccccc45)C3)c3ccccc3cc2c1 | inactive |  |  | 
O=C(c1ccc(-c2cc(C(F)(F)F)ccc2Cl)o1)N1CCc2c([nH]c3ccccc23)C1 | inactive |  |  | 
c1ccc2[nH]c(CN3CCc4c([nH]c5ccccc45)C3)nc2c1 | inactive |  |  | 
O=C(c1ccccc1F)c1nccc2c1[nH]c1ccccc12 |  | 101% | 98.4% | 
O=C(c1c[nH]c2ccccc12)N1CCc2c([nH]c3ccccc23)C1 | inactive |  |  | 
O=C1c2ccc(Cl)cc2-[n+]2ccc3c([nH]c4ccccc43)c21 |  | 57.1% | 66.2% | 
Cc1ccsc1C(=O)N1CCc2c([nH]c3ccccc23)C1 | inactive |  |  | 
O=C(c1ccc(Cl)c(Cl)c1Cl)c1nccc2c1[nH]c1ccccc12 |  | 104% | 84.9% | 
O=C(c1ccccc1Br)c1nccc2c1[nH]c1ccccc12 |  | 105% | 80.3% | 
C[n+]1ccc2c([nH]c3ccccc32)c1C(=O)c1ccc(C(F)(F)F)cc1 |  | 78.5% | 75.7% | 

SMILES | Activity (LS180 [1]) | Activity (LS180 [2]) | viability at 48 h, 10 µM [3] | other results
O=C(c1c(F)cccc1Cl)c1nccc2c1[nH]c1ccccc12 |  | 89.6% | 60.1% | 
O=C1NCCN1C(=O)N1CCc2c([nH]c3ccccc23)C1 | inactive |  |  | 
COc1ccc(C(=O)c2nccc3c2[nH]c2ccccc23)c(OC)c1 |  | 108% | 82.2% | 
Clc1ccc(CN2CCc3c([nH]c4ccccc34)C2)s1 | inactive |  |  | 
O=C1c2c(Cl)cccc2-[n+]2ccc3c([nH]c4ccccc43)c21 |  | 59.2% | 63.4% | 
O=C1c2ccc(Cl)c(Cl)c2-[n+]2ccc3c([nH]c4ccccc43)c21 |  | 57.8% | 57.4% | 
O=C(c1ccc2ccccc2n1)N1CCc2c([nH]c3ccccc23)C1 | inactive |  |  | 
c1ccc2c3c([nH]c2c1)CN(Cc1ccncc1)CC3 | inactive |  |  | 
O=C1c2ccccc2-[n+]2ccc3c([nH]c4ccccc43)c21.[Cl-] [FASCAPLYSIN CHLORIDE] |  | 57.6% | 57.5% | Activity (LS180 [4]): 43.7%; solubility thermodynamic [5]: > 1500 µg/mL; IC50 [14]: 4 µM; solubility thermodynamic [6]: > 1500 µg/mL; Activity (LS180 [7]): 34.5%; solubility thermodynamic [8]: > 1500 µg/mL; solubility thermodynamic [10]: > 1500 µg/mL; Activity (LS180 [11]): 39.3%; Activity (LS180 [12]): 42.9%
c1ccc2cc(CN3CCc4c([nH]c5ccccc45)C3)ccc2c1 | inactive |  |  | 
C[n+]1ccc2c([nH]c3ccccc32)c1C(=O)c1ccccc1F |  | 79% | 69.8% | 
O=[N+]([O-])c1ccc(CN2CCc3c([nH]c4ccccc34)C2)o1 | inactive |  |  | 
O=C(c1c[nH]c2ccccc12)c1nccc2c1[nH]c1ccccc12 |  | 99.4% | 78.7% | 
C[n+]1ccc2c([nH]c3ccccc32)c1C(=O)c1ccccc1Br.[I-] |  | 70.1% | 69.1% | Activity (LS180 [4]): 42.3%; solubility thermodynamic [5]: 800 µg/mL; solubility thermodynamic [6]: 800 µg/mL; Activity (LS180 [7]): 33.6%; solubility thermodynamic [8]: 800 µg/mL; fold change (FC) (LS180 [9]): 8; solubility thermodynamic [10]: 800 µg/mL; Activity (LS180 [11]): 41.8%; Activity (LS180 [12]): 80%
O=C(c1ccc([N+](=O)[O-])s1)N1CCc2c([nH]c3ccccc23)C1 | inactive |  |  | 
O=C(N1CCOCC1)N1CCc2c([nH]c3ccccc23)C1 | inactive |  |  | 
O=C(c1ccccc1)c1nccc2c1[nH]c1ccccc12 |  | 94.6% | 67.5% | 
C[n+]1ccc2c([nH]c3ccccc32)c1C(=O)c1c[nH]c2ccccc12 |  | 77.6% | 69.1% | 
O=C(c1cc(F)c(F)cc1Cl)c1nccc2c1[nH]c1ccccc12 |  | 112% | 81.9% | 
O=C1c2cc(F)c(Cl)cc2-[n+]2ccc3c([nH]c4ccccc43)c21 |  | 55.5% | 36.8% | 
O=C(c1ccc(C(F)(F)F)cc1)c1nccc2c1[nH]c1ccccc12 |  | 107% | 106% | 
C[n+]1ccc2c([nH]c3ccccc32)c1C(=O)c1ccccc1Cl |  | 71.4% | 69.7% | 
O=C1c2cc(Cl)ccc2-[n+]2ccc3c([nH]c4ccccc43)c21 |  | 58.7% | 67.9% | 
O=C(c1cnccn1)N1CCc2c([nH]c3ccccc23)C1 | inactive |  |  | 
